Data as given in ChEMBL document CHEMBL4513216, “Probing the Open Global Health Chemical Diversity Library for Multistage-Active Starting Points for Next-Generation Antimalarials” (ACS Infect Dis, 2020).

Experiment: Toxicity liver stage against HepG2, at 10uM
Format: cell-based
Set-up: test concentration 10 uM, cell line HepG2-A16-CD81EGFP
Conditions: human, HepG2-A16-CD81EGFP cells; read-out: INHIBITION
Outline: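 Uninfected HepG2-A16-CD81EGFP cells, 3 × 10^3 per well, 1536-well, plated on prespotted compound at 10 μM final, parasite-free screening media added to match infected plates; puromycin 10 μM positive, DMSO 0.5% negative; run in parallel with 48 h PbLuc assay at 37 °C, 5% CO2; viability by CellTiter-Glo luminescence, normalized to controls.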

Row | Structure (SMILES) | cytotoxicity at 10 µM [%]
1 | Cc1nc(-c2ccc(S(=O)(=O)N3CCC4(CC3)OCCO4)cc2)co1 | 1.69
2 | CC(=O)N1N=C(c2ccco2)OC1C(=O)NCCc1ccc(O)cc1 (centres undefined) | -1.19
3 | Cc1cc(C)nc(N2CCC(C(=O)Nc3ncc[nH]3)CC2)n1 | 4.47
4 | CCOc1ccc(NC(=O)Nc2cc(N3CCCCC3)ncn2)cc1 | 2.21
5 | CN(C)C(=O)CN1C[C@H]2CCN(C(=O)C3CCCO3)CC[C@H]2S1(=O)=O (some centres undefined) | 20.6
6 | c1cc(CN2C[C@@H]3OCCN(CC4CCCO4)[C@@H]3C2)co1 (some centres undefined) | 4.8
7 | Cc1ccc(C(=O)N2C[C@@H]3CN(S(C)(=O)=O)CCO[C@@H]3C2)s1 | -4.75
8 | CC(C)NC(=O)N1CCC2(CC(=O)N(c3ccsc3)C2)C1 (centres undefined) | -7.99
9 | O=C(NCC1CC1)C1CN(C(=O)Cc2cccs2)CC12CCOCC2 (centres undefined) | 4.76
10 | COCCC(=O)N1CCC2(CCCN2Cc2cccc(Cl)c2)C1 (centres undefined) | 10.6
11 | COc1cccc(CNc2c(C)cnc3c2c(=O)n(C)c(=O)n3C)c1 | 21.1
12 | C[C@H]1CN(Cc2cnn(C)c2)C[C@@]12CCN(Cc1cccnc1)C2=O | 8.99
13 | CC(=O)N1CCC2(CC1)CC[C@@]1(C(=O)N(C)C)CN(S(C)(=O)=O)C[C@@H]21 | -1.56
14 | Cn1c(=O)n(C)c2nc(Cl)c(CC(=O)c3ccc(F)cc3)n2c1=O | 6.28
15 | Cc1noc(C2CCCN(C(=O)c3cc(-c4ccccc4)on3)C2)n1 (centres undefined) | -7.14
16 | Cc1noc(C)c1-c1nc(C2CCCN(C(=O)C(C)C)C2)ccc1CO (centres undefined) | 0.983
17 | CC(C)CC(NC(=O)c1ccco1)c1nc2cccnc2n1C (centres undefined) | 6.08
18 | CC(=O)N1CCCC1c1nc(C)cc(-c2ccc(F)cc2)n1 (centres undefined) | 9.88
19 | COc1ccc(CN(C)CC2(O)CCN(C(=O)c3cccn3C)C2)cc1 (centres undefined) | 5.4
20 | CC1CCCCN1C(=O)c1ccc(=O)[nH]n1 (centres undefined) | 3.95
21 | Cc1nn(C)c(C)c1CC(=O)NCC1(C(N)=O)CCOCC1 | 0.63
22 | CCN1CCN(C(=O)C2CCOC2)c2ccccc21 (centres undefined) | 2.54

Row | Structure (SMILES) | cytotoxicity at 10 µM [%]
23 | c1ccc2oc(N3CCC(c4nncn4C4CC4)CC3)nc2c1 | 12.7
24 | Cc1ccc(NCCCNC(=O)NCc2c(C)cc(C)[nH]c2=O)nc1 | -45.2
25 | CS(=O)(=O)c1ccc2c(c1)N(C(=O)Cc1ccc(F)cc1)CCC2 | 9.95
26 | CCc1ccc(O)c(C(=O)N2CCN(CC(=O)N(C)C)CC2)c1 | 2.8
27 | O=S(=O)(Cc1ccccc1)NCC1CCCN(Cc2cccs2)C1 (centres undefined) | 3.3
28 | CC(C)c1cc(C(=O)N2CCCN(Cc3ccccc3)CC2)n[nH]1 | -5.41
29 | CCC(C)(CC)NC(=O)COc1nn(C)c2nc(C)cc(C)c12 | -6.17
30 | CNC(=O)Cc1coc(-c2ccc(F)cc2)n1 | -4.15
31 | Cc1cc(CN(Cc2cccnc2)CC2CCCO2)on1 (centres undefined) | -7.03
32 | Cc1nc(C)c(CC(=O)NCc2cccnc2OC2CCCC2)c(=O)[nH]1 | -5.87
33 | CCC(NCc1ncc[nH]1)c1nc(C(F)(F)F)cs1 (centres undefined) | 8.02
34 | COC(=O)CN1CCSC(c2ccccc2)C1 (centres undefined) | 17.8
35 | COc1ccc(C(=O)NCCCNc2ncccn2)cc1F | -10.5
36 | N#CCCN(Cc1cccnc1)C(=O)Cc1ccc(-n2cnnn2)cc1 | 2.32
37 | CSc1ccc(C)c(C(=O)Nc2c(C(N)=O)n[nH]c2C)c1 | 3.36
38 | Cc1cccc2c1NC1(CCOCC1)NC2=O | -49.6
39 | CC(c1ncc(-c2ccccc2)o1)N1CCN(C(=O)N(C)C)CC1 (centres undefined) | -12.1
40 | CC(C)C(C)(C#N)NC(=O)Cn1cc(-c2ccccc2)cn1 (centres undefined) | 8.34
41 | Cc1ccc2cc(C(=O)N3CCCN(C)CC3)ccc2n1 | -54.3
42 | CN(C)C(=O)CN1CCc2ncnc(C3CC3)c2CC1 | -94.1
43 | Cn1cc(C2COC3(CCN(C(=O)Cc4ccccc4)CC3)C2)cn1 (centres undefined) | -108
44 | CN1CC[C@]2(CN(S(C)(=O)=O)C[C@H]2c2ccccc2)C1=O | -120

Row | Structure (SMILES) | cytotoxicity at 10 µM [%]
45 | CCOCc1cnc2n1CCN(C(=O)c1ccoc1C)C2C (centres undefined) | -98.3
46 | CC(=O)N1CC[C@@H]2CN(C(=O)c3ccco3)CCO[C@@H]2C1 | 2.93
47 | CC(=O)N1CCn2c(C(=O)N(C)C)cnc2C1 | 1.54
48 | c1cnc(OCc2nnc3n2CCN(CC2CC2)C3)nc1 | -1.93
49 | O=C1CC(c2ccncc2)C2(CCN(CCO)CC2)N1 (centres undefined) | -3.4
50 | CCn1ncc2c1NC(=O)CC2c1cnc(NCc2ccccc2)nc1 (centres undefined) | -6.27
51 | OC(c1cccs1)C1CCN(c2ncccn2)CC1 (centres undefined) | -52.5
52 | Cc1nc2c(c(=O)[nH]1)CN(C(=O)CCC1CCCN(C)C1)C2 (centres undefined) | -7.76
53 | O=C([C@@H]1CCCO1)N1CCC(Cn2cc(-c3ccsc3)nn2)CC1 | 3.43
54 | CN1CCCCC1CCC(=O)NCCCn1nccc1C1CC1 (centres undefined) | -22.9
55 | CCn1nc(C)c(NC(=O)CN2CCC(c3ccccc3Cl)C2)c1C (centres undefined) | -7.58
56 | O=C1CCC2(CCN(c3cccc(C(F)(F)F)n3)CC2)CN1CCO | -18.2
57 | CN1CCc2[nH]nc(C(=O)N3CCCC4(CN(C)C(=O)O4)C3)c2C1 (centres undefined) | -53.6
58 | CCN(C)C(=O)c1cccc(S(=O)(=O)NCCc2csc(N)n2)c1 | -45.2
59 | O=C(NC1CCCCC1)[C@H]1CNC[C@@H](COc2cccnc2)C1 | -8.98
60 | CN(C)C(=O)N1CCCC(C(=O)N(C)CCCc2cnn(C)c2)C1 (centres undefined) | -0.645
61 | CCc1cc(N[C@@H](CC(C)C)C(N)=O)n2nc(C)c(C)c2n1 | 7.33
62 | O=C(NCCc1ccccc1)c1cccc(S(=O)(=O)NC2CCOC2)c1 (centres undefined) | 3.52
63 | Cc1cccnc1NCCNC(=O)C1CCN(Cc2ccco2)CC1 | -2.51
64 | CNS(=O)(=O)c1ccc(CN2CCCN(c3ccccc3)CC2)cc1 | 10.9
65 | CC(C)OC(=O)N1CCC(Cc2cccc(C(N)=O)c2)C1 (centres undefined) | 7.56
66 | CCOC(=O)c1coc(N2CCN(Cc3cccc(OC)c3)C(=O)C2)n1 | -1.83

Row | Structure (SMILES) | cytotoxicity at 10 µM [%]
67 | CC(C)[C@@H]1CN(C(=O)CN(C)Cc2ccccc2)C[C@H]1C(=O)O | -3.99
68 | CC(C(=O)N1CCn2cncc2C1)N1CCCC1 (centres undefined) | 6.38
69 | COc1cccc2c1OCC(C(=O)NCc1c(C)noc1C)C2 (centres undefined) | -15.5
70 | Cc1ccc(CN2CCC(n3cc(C(O)c4ccccc4)nn3)CC2)o1 (centres undefined) | 2.11
71 | CCC(Nc1nc(C(C)C)nc2c1cnn2C)c1ccncc1 (centres undefined) | -48
72 | CCOCCC(=O)N1CCCC(c2ncc[nH]2)C1 (centres undefined) | -9.43
73 | O=C(CCc1ccccc1)C1CCCN(C(=O)c2ncc(F)cc2F)C1 (centres undefined) | -17.4
74 | N#CC1CCCN(c2nc(-c3ccccc3)nc3c2CCNCC3)C1 (centres undefined) | -0.468
75 | Cc1nn(CC(C)C)c(N(C)C)c1CNCc1ccc2c(c1)OCO2 | -1.05
76 | CCN(c1ccc(C(=O)N2CCCC2c2cnn(C)c2)cn1)C(C)C (centres undefined) | -0.607
77 | CNC(=O)NC(=O)CN1CCN(c2ccc(C(=O)OC)cc2)CC1C (centres undefined) | -1.98
78 | CCCc1nc(CNCC2CCCN2c2cccnn2)cs1 (centres undefined) | -7.07
79 | CC(C(=O)N1CCCN(Cc2cnn(C)c2)CC1)n1ccnc1 (centres undefined) | -13.8
80 | COCC(c1cccc(C(F)(F)F)c1)N(C)C(=O)c1ccco1 (centres undefined) | -9.07
81 | Cc1cc(C)c(CNC(=O)NC(C)c2ccc3c(c2)CCC3)c(=O)[nH]1 (centres undefined) | 27.4
82 | CCOC(C)C(=O)N1CCCN(Cc2csc(CC)n2)CC1 (centres undefined) | -13
83 | Cc1cnc(CN(C)C2CCN(CCCc3cnn(C)c3)C2)o1 (centres undefined) | 2.61
84 | O=C(CN1CCc2cncnc2C1)Nc1ccc(Cl)cn1 | -3.24
85 | COc1cc(S(=O)(=O)N2CCc3ccccc32)cc(C(=O)O)c1OC | -7.54
86 | CCc1cccc(N2CCC(NC(=O)C3CCCO3)CC2)c1 (centres undefined) | -14.3
87 | Cc1nc(C)n(CC2CCCN(CCOc3cccc(F)c3)C2)n1 (centres undefined) | -3.18
88 | N#Cc1ccccc1OCCN1CCCC1Cn1cncn1 (centres undefined) | -10.7

Row | Structure (SMILES) | cytotoxicity at 10 µM [%]
89 | COCCc1noc(CN2CCc3nn(C(C)C)c(=O)cc3C2)n1 | -14.9
90 | CCOc1cc(C)nc(N2CCN(C(=O)c3ccc[nH]3)CC2)n1 | -4
91 | Cc1ccc(-n2nnc(C(=O)Nc3cc(C)nn3C)c2C2CC2)cc1 | 0.888
92 | Cc1cc(CNc2cc(Cl)ccc2OCCS(C)(=O)=O)no1 | -2.27
93 | CCn1ncc2c1CCCC2NCc1cc(Cl)c(OC)c(OC)c1 (centres undefined) | 24.4
94 | Cc1ccc(C(=O)N2CCCC(C(=O)N3CCCCC3)C2)c(O)c1 (centres undefined) | -7.52
95 | CC(C)(C)C(O)CN1CCN(C(=O)c2cccc3ncccc23)CC1 (centres undefined) | 4.67
96 | Cc1cnccc1-c1cnn(CCNC(=O)c2ccncc2)c1C1CC1 | 6.95
97 | O=C(CC1CC1)N1CCC2(CC1)CN(Cc1cccnc1)C(=O)CO2 | 3.59
98 | CNC(=O)N1CCC2(CC1)c1ncc(C)n1CCN2C | 5.22
99 | CCS(=O)(=O)N1CCC2(C1)C(=O)N(C)CCN2Cc1ccncc1 (centres undefined) | -4.78
100 | CCS(=O)(=O)N1Cc2nnn(C)c2C(COCCN(C)C)C1 (centres undefined) | 1.55
101 | CC(C)CCN1CCc2c(C(=O)N(C)Cc3ccccn3)nn(C)c2C1 | -0.449
102 | CCC(N)C(=O)N1CCC(OCc2ccc(Cl)c(Cl)c2)CC1 (centres undefined) | -12
103 | Cc1ccc(C(=O)N2CC3(CCCCC3)c3cc(C(=O)O)ccc32)cn1 | 11.2
104 | COCCN1CCC2(CC1)CC(N1CCOCC1)c1ccc(C)cc12 (centres undefined) | -106
105 | COc1ccc(CN2C[C@H](N3CCCC3=O)[C@@H]3OCCC[C@@H]32)cc1 | 9.51
106 | Fc1cnc(N2CCOC3(CCN(Cc4cccs4)CC3)C2)nc1 | 0.73
107 | O=C(C1=CCCC1)N1C[C@H]2CCC[C@@]2(COCc2ccncc2)C1 | 2.78
108 | COc1ccc(CN(C)CC(O)COCc2ccccc2Cl)c(OC)c1 (centres undefined) | 18.8
109 | c1ccc(-c2cc(CN3C[C@H]4CC[C@@H](C3)N(CC3CC3)C4)on2)cc1 | -4
